# This is one part of a sample in which hits are shown more often than they occur.
# Lung fibro prol: antiproliferative effect on LL 47 fibroblasts – human, LL 47 cells, CellTiter-Glo luminescence, primary screen; LL 47 human lung fibroblast viability, ATP luminescence; stronger effect = lower value; viability, % at 10 µM; 85,000 tested, 1.1% active; AID 719, 2007;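 active = viability at or below 50% in the single dose screen; inactive = viability above 50%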;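 note: compound exposure lasted 72 h before the ATP readout; 100% = median luminescence of untreated cell-only wells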
#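 Signal: luminescent ATP detection, CellTiter-Glo; assay system: LL 47 human lung fibroblasts; input: 1,150 cells/well; incubation: overnight cell rest, 72 h compound treatment at 37 °C; measure: % viability versus median cells-only luminescence; medium: IMEM growth medium with 15% fetal bovine serum; dosing: compound addition at 0.1% DMSO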
# H69AR growth 86K: proliferation blockers of H69AR lung cancer cells, primary screen, cell-based, human, 86K library; H69AR lung tumor viability, ATP luminescence, 72 h; stronger effect = lower value; AID 598, 2007; viability, % at 10 µM; 85,000 tested, 6% active;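 active = viability at or below 40%; inactive = viability above 40%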;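 note: multidrug resistant small cell line overexpressing MRP-1 efflux transporter; 100% = mean luminescence of untreated control wells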
# PTEN del growth: growth suppression of PTEN-null HCT116, primary screen, cell-based, CellTiter-Glo; HCT116 PTEN-null viability, 60 h; stronger effect = lower value; viability, % at 10 µM; 140,000 tested, 1.2% active; AID 827, 2007;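 active = viability at or below a set limit, 4 SD under the median of all tested compounds, cut at about 3.7% in these data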;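 note: PTEN knockout HCT116 line with beta catenin targeted HCT116 as companion control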
# bCat KO growth: primary screen for growth suppressors in beta-catenin knockout HCT116 cells (colon tumor, human); HCT116 beta-catenin knockout viability, CellTiter-Glo, 60 h; stronger effect = lower value; viability, % at 10 µM; 140,000 tested, 1.5% active;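 active = viability at or under a set limit, the compound median less 4 SD, cut at about 6% in these data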;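 note: 0% = Hyamine 1622 control at 20 µM and 100% = untreated cell control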
# HUVEC prolif 384: inhibitors of HUVEC proliferation, primary screen, cell-based, 384-well. 86,000 tested, 1.1% active. CellTiter-Glo luminescence, 72 h; stronger effect = lower value. viability, % at 10 µM (by protocol). AID 648, 2007;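 active = viability at or below 30%; inactive = viability above 30%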;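 note: 100% = median luminescence of DMSO-only cell control wells on each plate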
# * hit, by the source's call; . = no result given.
SMILES,Lung fibro prol,H69AR growth 86K,PTEN del growth,bCat KO growth,HUVEC prolif 384
Cn1c(=O)[nH]c(=O)c2c1nc(N1CCCCC1)n2CCCSc1nc2ccccc2s1,100,52,59,55,97
CC1Cc2ccccc2N1Cc1nc2cc(Cl)ccc2c(=O)[nH]1 (configuration not stated),82,25*,71,67,74
Cc1sc2c(=O)n3c(nc2c1C(=O)NC1CCCCC1)CCCCC3,95,39*,72,70,89
CCN(CC)c1ccc(/C=N/NC(=S)NCc2ccccc2)c(O)c1,.,.,15,20,.
Cc1ccc(NC(=O)Cn2cnc3sc(C(=O)NCCN(C)C)c(C)c3c2=O)cc1Cl,58,72,57,37,8.3*
Cc1cc(C(=O)N2CCc3ccccc32)n(-c2ccccc2)n1,89,22*,31,38,71
COc1cccc(C2(O)CCN(C(=O)Cc3cccnc3)CC2)c1,100,81,93,92,100
CCN(CC)c1ccc(NC(=O)c2cc(Cl)ccc2OC)cc1,74,48,67,64,31
O=C(CSc1nc2ccccc2c(=O)n1CC1CCCO1)NCC1CCCO1 (configuration not stated),109,95,95,99,102
CCCCCCc1cc2cc(C(=O)NC)c(=N)oc2cc1O,.,.,4,9,.
COC(=O)C1CCN(c2nc3ccccc3nc2C(C#N)C(=O)NCCc2ccccc2)CC1 (configuration not stated),82,57,74,66,64
O=C1CC(Sc2nnc(-c3ccccc3)o2)C(=O)N1c1ccccc1 (configuration not stated),90,1.8*,116,97,106
COC(=O)c1cc(NC(=O)c2c(Cl)nc3sccn23)cc(C(=O)OC)c1,6.7*,36*,63,57,68
O=[N+]([O-])c1ccc(/C=N/NC(=S)Nc2ccccc2)o1,.,.,48,61,.
COC1=CC(=O)CC(C)C12Oc1c(Cl)c(OC)cc(OC)c1C2=O (configuration not stated),87,29*,52,60,92
O=C(NCCc1ccccn1)C(F)(F)C(F)(F)C(F)(F)C(F)(F)C(F)(F)C(F)(F)C(F)(F)C(F)F,.,.,100,96,.
O=C(Nc1ccc(Cl)c(Cl)c1)C1=Cc2ccccc2OC1,92,16*,2.6*,2.6*,35
C/C(=C/C(=O)N1CCc2ccccc21)C(=O)O,.,.,93,93,.
Cc1cc(C)n(-c2nnc3n2N=C(c2c[nH]c4ccccc24)CS3)n1,55,17*,18,17,58
CCn1c2ccccc2c2nnc(SCCCn3c(=O)[nH]c4ccccc43)nc21,93,23*,78,59,59
Cn1c(CNC(=O)c2cccs2)nnc1SCC(=O)Nc1ccccc1,.,.,111,95,.
c1ccc(-c2nc(NCc3ccco3)c3ccccc3n2)nc1,55,16*,8,8,48
COC(=O)COc1ccc(S(=O)(=O)Nc2ccc3c(c2)OCCO3)cc1Cl,24*,83,103,99,28*
Brc1cccc(-c2n[nH]c(-c3ccccc3)n2)c1,94,40*,28,32,61
CSC(=NC#N)N1CCN(c2ccccc2)CC1,.,.,80,88,.
Cc1ccccc1N1CCN(C2=NC(=O)/C(=C/c3cn[nH]c3-c3ccccc3)S2)CC1,.,.,82,73,.
COc1ccc(NC(=O)CCN2C(=O)C3C4CCC(C4)C3C2=O)cc1 (configuration not stated),.,.,101,93,.
O=C(Nc1ccc(F)cc1)c1sc(Cl)nc1-c1ccccc1,.,.,95,103,.
COc1cc2c(=O)n(Cc3ccco3)c(=O)n(CC(=O)c3ccc(Br)cc3)c2cc1OC,80,17*,9,29,73
